According to ChEMBL document CHEMBL5543124, “Lead Compound Development of SRC-3 Inhibitors with Improved Pharmacokinetic Properties and Anticancer Efficacy” (J Med Chem, 2024):
Active and inactive are the calls of the source. The rule behind the calls is not given here.

Tests used:
[1] = Half life in human liver microsomes at 1 uM incubated for 30 mins in presence of NADPH by LC-MS/MS analysis; format: ADME, Microsome; conditions: 0.5 h
How it was run: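 Human liver microsomes (1 mg/mL final) in 100 mM phosphate buffer with or without NADPH; compound at 1 μM final, 37 °C. Samples taken at 0, 5, 10, 20, 30 min (0 and 30 min without NADPH), quenched with cold acetonitrile containing internal standards, analysed by LC-MS/MS; verapamil as control.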

[2] = Cmax in CD-1 mouse at 1 mg/kg,iv administration measured upto 48 hrs by LC-MS/MS analysis; format: ADME, organism-based; conditions: in vivo
How it was run: (§1)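 Single intravenous bolus in ICR male mice (n = 3, 6 weeks); dosing solution 0.5 mg/mL in 20% DMSO, 16% PEG, 4% dextrose in PBS. Tail-vein blood (10 μL) taken at 2, 5, 15, 30 min and 1, 2, 4, 8, 24, 48 h. Plasma quantified by LC-MS/MS against a 0.5–1000 ng/mL calibration; parameters from non-compartmental analysis.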

[3] = target: Voltage-gated inwardly rectifying potassium channel KCNH2 (Homo sapiens, UniProt Q12809); assay: Inhibition of hERG; format: toxicity
MDA-PCa-118b [4] = assay: Antitumor activity against patient derived MDA-PCa-118b cells xenografted in SCID mouse assessed as reduction in tumor burden in femur at 10 mg/kg,ip administration measured after 4 weeks by CT imaging analysis; format: functional, organism-based; conditions: Homo sapiens
How it was run: (§2)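 AR-PDX 118b cells (1×10^5) injected via intra-femoral artery in male SCID mice (8–9 weeks). After 2 weeks, 10 mg/kg/day ip or vehicle for 4 weeks (n = 9/group). X-ray imaging every two weeks. At the end, femurs CT-scanned (5 per group) with 3D-reconstruction tumor size, and H&E histology used for tumor/femur area ratio.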

[5] = Stability in human plasma incubated upto 150 mins; format: ADME, cell-free; conditions: 2.5 h
Prostate cancer organoid = assay: Antitumor activity against patient derived Prostate cancer PDX organoid assessed as reduction in organoid formation measured after 2 weeks; format: functional, tissue-based; conditions: Homo sapiens
How it was run: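 Single cells from prostate cancer PDX tumors (collagenase I/III digest); 20000 cells embedded in collagen gel and cultured overnight, then treated or vehicle for 14 days with at least 5 wells per dose. Organoids imaged and counted on day 14; groups compared by Student t test.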

MDA-MB-468 [6] = assay: Cytotoxicity against human MDA-MB-468 cells assessed as change in gene expression observed after 12 hrs by RNA-seq assay
[7] = AUC (0 to t) in CD-1 mouse at 10 mg/kg,po administration measured upto 48 hrs by LC-MS/MS analysis; format: ADME, organism-based; conditions: in vivo
How it was run: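 Oral gavage in ICR male mice (n = 3); dosing solution 1 mg/mL in 20% DMSO, 16% PEG, 4% dextrose in PBS. Tail-vein blood (10 μL) taken at 15, 30 min and 1, 2, 4, 8, 24, 48 h. Plasma quantified by LC-MS/MS against a 0.5–1000 ng/mL calibration; parameters from a non-compartmental extravascular model.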

Mu-type opioid receptor = Mu-type opioid receptor (Homo sapiens, UniProt P35372); assay: Antagonist activity at OPRM1 (unknown origin) by cAMP assay; format: toxicity
How it was run: (§3)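 Tested in a commercial off-target safety screening panel of 78 targets. Values reported as RC50, taken as IC50 except for agonist mode, where RC50 is EC50.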

[8] = AUC (0 to t) in CD-1 mouse at 1 mg/kg,iv administration measured upto 48 hrs by LC-MS/MS analysis; format: ADME, organism-based; conditions: in vivo; how it was run: as §1
PANC-1 = assay: Cytotoxicity against SiRNA mediated SRC-3.1 knockdown human PANC-1 cells assessed as inhibition of cell growth incubated for 72 hrs by MTT assay; format: functional, cell-based; conditions: PANC-1, 72 h
How it was run: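 PANC-1 cells with stable lentiviral shRNA knockdown of SRC-3 or control shRNA; SRC-3 levels checked by western blot. Cells treated with a dose series for 72 h and viability read by MTT.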

[9] = Tmax in CD-1 mouse at 10 mg/kg,po administration measured upto 48 hrs by LC-MS/MS analysis; format: ADME, organism-based; conditions: in vivo
How it was run: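 Male ICR mice (n=3) dosed by oral gavage at 10 mg/kg from a 1 mg/mL solution in 20% DMSO/16% PEG/4% dextrose in PBS. Tail-vein blood (10 μL) drawn at 15 and 30 min and at 1, 2, 4, 8, 24 and 48 h. Plasma quantified by LC-MS/MS against calibration standards. Parameters from non-compartmental extravascular model.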

MDA-PCa-118b [10] = assay: Antitumor activity against patient derived MDA-PCa-118b cells xenografted in SCID mouse assessed as reduction in bone damage at 10 mg/kg,ip administration measured after 4 weeks by X-ray imaging analysis; format: functional, organism-based; conditions: Homo sapiens; how it was run: as §2
MDA-PCa-118b [11] = assay: Antitumor activity against patient derived MDA-PCa-118b cells xenografted in SCID mouse assessed as reduction in bone metastasis at 10 mg/kg,ip administration measured after 4 weeks by X-ray imaging analysis; format: functional, organism-based; conditions: Homo sapiens; how it was run: as §2
[12] = Antitumor activity against patient derived MDA-PCa-118b cells xenografted in SCID mouse assessed as reduction in ratio of tumor area to femur area at 10 mg/kg,ip administration measured after 4 weeks by CT imaging analysis; format: functional, Homo sapiens; design: scale not given: the % may be the effect or the level left; how it was run: as §2
[13] = target: Nuclear receptor coactivator 3 (Homo sapiens) (UniProt Q9Y6Q9); assay: Inhibition of recombinant His-tagged SRC-3 (unknown origin) expressed in baculovirus assessed as reduction in recruitment of p300 in ER complex at 0.15 uM incubated for 30 mins by pull-down based western blotting analysis
How it was run: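 Purified baculovirus-expressed His-SRC-3-flag (0.1 μg) preincubated with compound or vehicle for 30 min on ice. Then 0.1 μg recombinant ERα and His-p300 plus ERE-containing DNA oligo and 1 μM 17β-estradiol added, 1 h on ice. ER complexes immunoprecipitated with anti-ERα antibody; SRC-3 and p300 detected by western blot.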

MDA-MB-468 [14] = assay: Cytotoxicity against human MDA-MB-468 cells assessed as chromatin accessibility alteration observed after 4 hrs by ATAC-seq analysis; format: functional, cell-based
How it was run: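 MDA-MB-468 cells treated for 4 h (ATAC-seq) or 12 h (RNA-seq) before chromatin accessibility or transcript profiling.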

Endothelin-1 receptor = target: T1, Endothelin-1 receptor (Homo sapiens, UniProt P25101); assay: Antagonist activity at EDNRA (unknown origin) by calcium flux assay; format: toxicity; how it was run: as §3
T1 sequence (P25101 whole entry): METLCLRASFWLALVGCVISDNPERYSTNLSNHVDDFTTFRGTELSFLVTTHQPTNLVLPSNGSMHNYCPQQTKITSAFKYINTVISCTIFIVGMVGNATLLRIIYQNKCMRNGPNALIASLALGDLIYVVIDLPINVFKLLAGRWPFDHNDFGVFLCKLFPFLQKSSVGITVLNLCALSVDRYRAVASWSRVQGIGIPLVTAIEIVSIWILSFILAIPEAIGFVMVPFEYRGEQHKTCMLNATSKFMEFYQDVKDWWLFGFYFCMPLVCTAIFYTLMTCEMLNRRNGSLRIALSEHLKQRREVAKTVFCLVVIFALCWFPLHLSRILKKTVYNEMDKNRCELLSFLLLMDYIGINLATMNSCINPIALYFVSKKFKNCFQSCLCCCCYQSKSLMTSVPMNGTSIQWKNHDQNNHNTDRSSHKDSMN

Nuclear receptor coactivator 3 (Homo sapiens), sequence (Q9Y6Q9 2-1424 limits assumed): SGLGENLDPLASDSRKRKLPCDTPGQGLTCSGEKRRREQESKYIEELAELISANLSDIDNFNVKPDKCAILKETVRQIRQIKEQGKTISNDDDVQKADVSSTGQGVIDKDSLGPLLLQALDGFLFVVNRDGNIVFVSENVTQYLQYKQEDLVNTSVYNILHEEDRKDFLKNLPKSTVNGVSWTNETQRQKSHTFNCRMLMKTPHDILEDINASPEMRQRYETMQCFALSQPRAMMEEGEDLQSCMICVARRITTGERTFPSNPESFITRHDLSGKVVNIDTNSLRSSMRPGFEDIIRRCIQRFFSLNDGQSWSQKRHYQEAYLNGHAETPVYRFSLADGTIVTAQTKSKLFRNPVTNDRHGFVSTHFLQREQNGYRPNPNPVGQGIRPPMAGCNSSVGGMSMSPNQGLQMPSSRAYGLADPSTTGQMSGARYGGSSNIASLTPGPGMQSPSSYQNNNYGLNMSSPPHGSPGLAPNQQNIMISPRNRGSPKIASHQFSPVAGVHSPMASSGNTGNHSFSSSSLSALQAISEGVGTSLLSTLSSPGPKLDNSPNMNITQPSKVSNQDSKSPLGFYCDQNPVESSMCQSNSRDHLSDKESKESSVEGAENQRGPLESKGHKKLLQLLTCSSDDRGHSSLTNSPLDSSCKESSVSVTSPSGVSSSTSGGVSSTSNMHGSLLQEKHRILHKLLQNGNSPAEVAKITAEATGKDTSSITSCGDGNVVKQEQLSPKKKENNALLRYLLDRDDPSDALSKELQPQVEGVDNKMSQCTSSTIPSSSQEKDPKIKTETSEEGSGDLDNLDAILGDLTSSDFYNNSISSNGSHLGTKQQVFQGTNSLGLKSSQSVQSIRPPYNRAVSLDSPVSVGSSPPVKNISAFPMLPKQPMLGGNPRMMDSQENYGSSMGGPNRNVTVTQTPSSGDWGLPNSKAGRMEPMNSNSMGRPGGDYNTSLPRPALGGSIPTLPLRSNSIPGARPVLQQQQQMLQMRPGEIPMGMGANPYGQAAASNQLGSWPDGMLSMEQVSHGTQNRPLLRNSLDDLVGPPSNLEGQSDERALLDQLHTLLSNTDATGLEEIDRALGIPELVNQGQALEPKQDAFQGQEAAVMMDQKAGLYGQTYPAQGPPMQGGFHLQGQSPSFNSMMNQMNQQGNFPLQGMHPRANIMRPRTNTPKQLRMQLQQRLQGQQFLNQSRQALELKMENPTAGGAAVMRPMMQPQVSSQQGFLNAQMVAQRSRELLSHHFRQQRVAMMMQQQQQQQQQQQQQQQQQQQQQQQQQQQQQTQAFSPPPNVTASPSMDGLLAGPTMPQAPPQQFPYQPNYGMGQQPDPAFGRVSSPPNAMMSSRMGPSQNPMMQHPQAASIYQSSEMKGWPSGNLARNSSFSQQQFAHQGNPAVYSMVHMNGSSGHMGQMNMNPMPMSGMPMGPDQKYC
Mu-type opioid receptor, sequence (P35372 whole entry): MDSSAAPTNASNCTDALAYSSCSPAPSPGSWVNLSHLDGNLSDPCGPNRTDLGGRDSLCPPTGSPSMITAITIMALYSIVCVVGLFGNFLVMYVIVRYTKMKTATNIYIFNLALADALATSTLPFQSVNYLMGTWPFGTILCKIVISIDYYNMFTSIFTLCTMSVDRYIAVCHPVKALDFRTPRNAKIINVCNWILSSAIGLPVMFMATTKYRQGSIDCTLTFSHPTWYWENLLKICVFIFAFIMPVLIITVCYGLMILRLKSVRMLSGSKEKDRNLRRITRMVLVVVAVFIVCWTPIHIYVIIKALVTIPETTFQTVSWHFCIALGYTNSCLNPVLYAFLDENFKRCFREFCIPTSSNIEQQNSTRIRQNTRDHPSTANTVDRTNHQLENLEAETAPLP
Voltage-gated inwardly rectifying potassium channel KCNH2, sequence (Q12809 whole entry): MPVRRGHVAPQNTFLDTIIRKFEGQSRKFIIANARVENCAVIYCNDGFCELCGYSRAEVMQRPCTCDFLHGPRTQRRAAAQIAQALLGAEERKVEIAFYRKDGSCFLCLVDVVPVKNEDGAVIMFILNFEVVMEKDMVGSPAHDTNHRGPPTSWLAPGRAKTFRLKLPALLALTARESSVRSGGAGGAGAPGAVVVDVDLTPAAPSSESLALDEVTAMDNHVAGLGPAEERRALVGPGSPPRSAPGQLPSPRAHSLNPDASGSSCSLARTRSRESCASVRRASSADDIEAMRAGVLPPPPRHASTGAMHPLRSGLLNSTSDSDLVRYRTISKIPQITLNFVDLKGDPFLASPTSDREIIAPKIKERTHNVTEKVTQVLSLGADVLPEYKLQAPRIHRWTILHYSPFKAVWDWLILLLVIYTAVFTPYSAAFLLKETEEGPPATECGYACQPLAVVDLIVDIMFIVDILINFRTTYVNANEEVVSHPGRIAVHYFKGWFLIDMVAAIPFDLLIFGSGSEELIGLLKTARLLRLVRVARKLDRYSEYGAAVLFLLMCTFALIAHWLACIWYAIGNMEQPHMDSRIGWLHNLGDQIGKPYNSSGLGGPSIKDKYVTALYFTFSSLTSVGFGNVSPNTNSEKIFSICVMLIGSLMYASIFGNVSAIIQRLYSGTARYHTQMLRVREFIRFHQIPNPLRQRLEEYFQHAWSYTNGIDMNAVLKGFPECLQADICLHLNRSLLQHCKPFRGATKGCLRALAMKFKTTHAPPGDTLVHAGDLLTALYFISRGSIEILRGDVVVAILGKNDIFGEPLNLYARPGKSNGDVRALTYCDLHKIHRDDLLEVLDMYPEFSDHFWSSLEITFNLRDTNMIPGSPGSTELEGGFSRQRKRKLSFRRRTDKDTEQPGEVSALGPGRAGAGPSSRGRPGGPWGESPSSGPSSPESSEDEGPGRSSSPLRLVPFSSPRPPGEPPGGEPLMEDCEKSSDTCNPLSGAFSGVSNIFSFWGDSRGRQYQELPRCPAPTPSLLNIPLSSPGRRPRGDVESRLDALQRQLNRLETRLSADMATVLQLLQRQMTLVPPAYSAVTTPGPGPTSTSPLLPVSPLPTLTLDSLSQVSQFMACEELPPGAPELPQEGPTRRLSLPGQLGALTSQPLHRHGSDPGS

## C/C(=N\N=c1/[nH]c2cc(F)c(F)cc2n1C)c1ccc(F)cn1
[1]
  t1/2: 8.49 min
[2]
  Cmax: 1066 ng/mL
[3]
  IC50: 2700 nM
MDA-PCa-118b [4]
  Activity: Active
[5]
  Stability: Stable
Prostate cancer organoid
  Activity: Active
MDA-MB-468 [6]
  Activity: Active
[7]
  AUCt: 1719 ng·h/mL
Mu-type opioid receptor
  IC50: 3100 nM
[8]
  AUCt: 737 ng·h/mL
PANC-1
  IC50: 147 nM
[9]
  Tmax: 15 min
MDA-PCa-118b [10]
  Activity: Active
MDA-PCa-118b [11]
  Activity: Active
[12]
  Activity: >50%
[13]
  inhibition: Active
MDA-MB-468 [14]
  Activity: Active
Endothelin-1 receptor
  IC50: 4000 nM
